Assay results as given in ChEMBL document CHEMBL1158759, “Cytotoxic bisindole alkaloids from a marine sponge Spongosorites sp” (J Nat Prod, 2005).
In brackets after ≈: the same amount, converted by molar mass.

Tests used:
Streptococcus pyogenes [1] = assay: Antibacterial activity against Streptococcus pyogenes 308A; assay type: functional
Summary of the method: (§1)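 Agar dilution on Mueller Hinton agar holding 17 serial dilutions of sample (final 25 to 0.002 µg/mL), with meropenem and imipenem as standards. Strains were pre-grown 18 h at 37 °C in Fleisch extract broth, with 10% horse serum for some strains.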

Streptococcus pyogenes [2] = assay: Antibacterial activity against Streptococcus pyogenes 77A; assay type: functional; summary of the method: as §1
Enterococcus faecium = assay: Antibacterial activity against Streptococcus faecium MD 8b; assay type: functional; summary of the method: as §1
Staphylococcus aureus [3] = assay: Antibacterial activity against Staphylococcus aureus SG511; assay type: functional; summary of the method: as §1
Staphylococcus aureus [4] = assay: Antibacterial activity against Staphylococcus aureus 285; assay type: functional; summary of the method: as §1
Escherichia coli = assay: Antibacterial activity against Escherichia coli DC2; assay type: functional; summary of the method: as §1
Pseudomonas aeruginosa = assay: Antibacterial activity against Pseudomonas aeruginosa 1771M; assay type: functional; summary of the method: as §1
Klebsiella oxytoca = assay: Antibacterial activity against Klebsiella oxytoca 1082; assay type: functional; summary of the method: as §1
Staphylococcus aureus [5] = assay: Antibacterial activity against Staphylococcus aureus 503; assay type: functional; summary of the method: as §1
A549 = assay: Cytotoxicity against human A549 cells after 48 hrs by SRB assay; assay type: functional; conditions: A549, 48 h, read-out: ED50 (the source's name)
Summary of the method: (§2)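 Cells in exponential growth were seeded at (1-2) × 10^4 per well and grown 24 h. Cells were fixed with cold TCA and stained with 0.4% SRB in 1% acetic acid. Dye was solubilized in 10 mM unbuffered Tris base and A520 read.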

SK-OV-3 = assay: Cytotoxicity against human SKOV3 cells after 48 hrs by SRB assay; assay type: functional; conditions: SK-OV-3, 48 h, read-out: ED50 (the source's name); summary of the method: as §2
SK-MEL-2 = assay: Cytotoxicity against human SK-MEL-2 cells after 48 hrs by SRB assay; assay type: functional; conditions: SK-MEL-2, 48 h, read-out: ED50 (the source's name); summary of the method: as §2
XF498 = assay: Cytotoxicity against human XF498 cells after 48 hrs by SRB assay; assay type: functional; conditions: XF498, 48 h, read-out: ED50 (the source's name); summary of the method: as §2
HCT-15 = assay: Cytotoxicity against human HCT15 cells after 48 hrs by SRB assay; assay type: functional; conditions: HCT-15, 48 h, read-out: ED50 (the source's name); summary of the method: as §2
P388 = assay: Cytotoxicity against mouse P388 cells; assay type: functional, cell-based

C[C@@H](O)[C@H]1C(=O)N2C(C(=O)O)=C(S[C@@H]3CN[C@H](C(=O)N(C)C)C3)[C@H](C)[C@H]12 [MEROPENEM]
MIC (Streptococcus pyogenes [1]): 0.007 µg/mL (≈ 0.0183 µM) | MIC (Streptococcus pyogenes [2]): 0.007 µg/mL (≈ 0.0183 µM) | MIC (Enterococcus faecium): 6.25 µg/mL (≈ 16.3 µM) | MIC (Staphylococcus aureus [3]): 0.098 µg/mL (≈ 0.256 µM) | MIC (Staphylococcus aureus [4]): 0.195 µg/mL (≈ 0.509 µM) | MIC (Escherichia coli): 0.025 µg/mL (≈ 0.0652 µM) | MIC (Pseudomonas aeruginosa): 0.098 µg/mL (≈ 0.256 µM) | MIC (Klebsiella oxytoca): 0.049 µg/mL (≈ 0.128 µM) | MIC (Staphylococcus aureus [5]): 0.049 µg/mL (≈ 0.128 µM)

COc1cccc2c1C(=O)c1c(O)c3c(c(O)c1C2=O)C[C@@](O)(C(=O)CO)C[C@@H]3O[C@H]1C[C@H](N)[C@H](O)[C@H](C)O1 [DOXORUBICIN]
EC50 (A549): 0.01 µg/mL (≈ 0.0184 µM) | EC50 (SK-OV-3): 0.03 µg/mL (≈ 0.0552 µM) | EC50 (SK-MEL-2): 0.01 µg/mL (≈ 0.0184 µM) | EC50 (XF498): 0.01 µg/mL (≈ 0.0184 µM) | EC50 (HCT-15): 0.05 µg/mL (≈ 0.092 µM)

O=C1NC[C@@H](c2c[nH]c3cc(Br)ccc23)N[C@H]1c1c[nH]c2cc(Br)ccc12 (relative stereo) [CIS-3,4-DIHYDROHAMACANTHIN B]
EC50 (A549): 3.41 µg/mL (≈ 6.99 µM) | EC50 (SK-OV-3): 3.62 µg/mL (≈ 7.42 µM) | EC50 (SK-MEL-2): 3.85 µg/mL (≈ 7.89 µM) | EC50 (XF498): 3.22 µg/mL (≈ 6.6 µM) | EC50 (HCT-15): 2.83 µg/mL (≈ 5.8 µM) | MIC (Streptococcus pyogenes [1]): 12.5 µg/mL (≈ 25.6 µM) | MIC (Streptococcus pyogenes [2]): 25 µg/mL (≈ 51.2 µM) | MIC (Enterococcus faecium): > 25 µg/mL | MIC (Staphylococcus aureus [3]): 12.5 µg/mL (≈ 25.6 µM) | MIC (Staphylococcus aureus [4]): 25 µg/mL (≈ 51.2 µM) | MIC (Escherichia coli): 25 µg/mL (≈ 51.2 µM) | MIC (Pseudomonas aeruginosa): 25 µg/mL (≈ 51.2 µM) | MIC (Klebsiella oxytoca): 25 µg/mL (≈ 51.2 µM) | MIC (Staphylococcus aureus [5]): 25 µg/mL (≈ 51.2 µM)

O=C(c1nc(-c2c[nH]c3ccccc23)c[nH]1)c1c[nH]c2cc(O)ccc12 [TOPSENTIN]
EC50 (A549): > 30 µg/mL | EC50 (SK-OV-3): > 30 µg/mL | EC50 (SK-MEL-2): > 30 µg/mL | EC50 (XF498): > 30 µg/mL | EC50 (HCT-15): 13.3 µg/mL (≈ 38.9 µM) | IC50 (P388): 2 µg/mL (≈ 5.84 µM)

C[C@@H](O)[C@H]1C(=O)N2C(C(=O)O)=C(SCCNC=N)C[C@H]12 [IMIPENEM ANHYDROUS]
MIC (Streptococcus pyogenes [1]): 0.004 µg/mL (≈ 0.0134 µM) | MIC (Streptococcus pyogenes [2]): 0.004 µg/mL (≈ 0.0134 µM) | MIC (Enterococcus faecium): 0.781 µg/mL (≈ 2.61 µM) | MIC (Staphylococcus aureus [3]): 0.013 µg/mL (≈ 0.0434 µM) | MIC (Staphylococcus aureus [4]): 0.013 µg/mL (≈ 0.0434 µM) | MIC (Escherichia coli): 0.195 µg/mL (≈ 0.651 µM) | MIC (Pseudomonas aeruginosa): 0.098 µg/mL (≈ 0.327 µM) | MIC (Klebsiella oxytoca): 0.195 µg/mL (≈ 0.651 µM) | MIC (Staphylococcus aureus [5]): 0.007 µg/mL (≈ 0.0234 µM)

O=C(c1nc(-c2c[nH]c3cc(Br)ccc23)c[nH]1)c1c[nH]c2cc(O)ccc12 [BROMOTOPSENTIN]
EC50 (A549): > 30 µg/mL | EC50 (SK-OV-3): 28.1 µg/mL (≈ 66.8 µM) | EC50 (SK-MEL-2): 7.02 µg/mL (≈ 16.7 µM) | EC50 (XF498): 15 µg/mL (≈ 35.6 µM) | EC50 (HCT-15): > 30 µg/mL | IC50 (P388): 7 µg/mL (≈ 16.6 µM)
